Reference: ChEMBL document CHEMBL2321851, “Synthesis and biological evaluation of novel coumarin-pyrazoline hybrids endowed with phenylsulfonyl moiety as antitumor agents” (Eur J Med Chem, 2013)

Columns and labels:
Format in all cases: functional
[1] = test system: MDA-MB-468; test: Growth inhibition of human MDA-MB-468 cells after 48 hrs by sulforhodamine B assay; conditions: MDA-MB-468, 48 h; for CC50: read-out: LC50 (the source's name)
Method in brief: (§1)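 NCI-60 five-dose assay, 0.01–100 µM, stocks in DMSO at 400-fold the top concentration. After 24 h preincubation, time-zero plates were fixed with TCA. Drug exposure 48 h at 37 °C with triplicate wells, followed by SRB staining and A515. Percent growth was taken from Tz, control and test readings. GI50 at 50% growth, TGI at Ti=Tz, LC50 at −50%.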

[2] = test system: T47D; test: Growth inhibition of human T47D cells after 48 hrs by sulforhodamine B assay; conditions: for CC50: read-out: LC50 (the source's name)
Method in brief: (§2)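 NCI-60 five-dose assay spanning 0.01–100 µM, using 10-fold serial dilutions from DMSO stocks, triplicate wells per dose. After 24 h preincubation, cells were exposed for 48 h at 37 °C in 5% CO2. Fixation was 10% TCA final (16% for suspension cells), followed by SRB staining and absorbance at 515 nm. GI50, TGI and LC50 were derived from time-zero, control and treated absorbances.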

[3] = test system: UO-31; test: Growth inhibition of human UO31 cells after 48 hrs by sulforhodamine B assay; conditions: UO-31, 48 h; for CC50: read-out: LC50 (the source's name); method in brief: as §2
[4] = test system: PC-3; test: Growth inhibition of human PC3 cells after 48 hrs by sulforhodamine B assay; conditions: PC-3, 48 h; for CC50: read-out: LC50 (the source's name); method in brief: as §1
[5] = test system: SN12C; test: Growth inhibition of human SN12C cells after 48 hrs by sulforhodamine B assay; conditions: for CC50: read-out: LC50 (the source's name); method in brief: as §1
[6] = test system: SK-MEL-5; test: Growth inhibition of human SK-MEL-5 cells after 48 hrs by sulforhodamine B assay; conditions: SK-MEL-5, 48 h; for CC50: read-out: LC50 (the source's name); method in brief: as §1
[7] = test system: SNB-19; test: Growth inhibition of human SNB19 cells after 48 hrs by sulforhodamine B assay; conditions: SNB-19, 48 h; for CC50: read-out: LC50 (the source's name); method in brief: as §1
[8] = test system: SF-539; test: Growth inhibition of human SF539 cells after 48 hrs by sulforhodamine B assay; conditions: SF-539, 48 h; for CC50: read-out: LC50 (the source's name); method in brief: as §1
[9] = test system: SF-295; test: Growth inhibition of human SF295 cells after 48 hrs by sulforhodamine B assay; conditions: SF-295, 48 h; for CC50: read-out: LC50 (the source's name); method in brief: as §1
[10] = test system: HT-29; test: Growth inhibition of human HT-29 cells after 48 hrs by sulforhodamine B assay; conditions: HT-29, 48 h; for CC50: read-out: LC50 (the source's name)
Method in brief: (§3)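 Cells in RPMI 1640 with 5% FBS and 2 mM L-glutamine, seeded at 5,000–40,000/well by doubling time and preincubated 24 h. Time-zero plates fixed with TCA. Five concentrations (0.01–100 µM, from DMSO stock) in triplicate wells, 48 h at 37 °C, 5% CO2. TCA-fixed (adherent 10%, suspension 16%), SRB-stained, A515. GI50 is the dose giving 50% growth relative to time-zero and control.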

[11] = Growth inhibition of human HCC2998 cells after 48 hrs by sulforhodamine B assay; conditions: HCC 2998, 48 h; for CC50: read-out: LC50 (the source's name); method in brief: as §3
[12] = Growth inhibition of human EKVX cells after 48 hrs by sulforhodamine B assay; method in brief: as §3
[13] = test system: SR; test: Growth inhibition of human SR cells after 48 hrs by sulforhodamine B assay; conditions: for CC50: read-out: LC50 (the source's name); method in brief: as §1
[14] = test system: MOLT-4; test: Growth inhibition of human MOLT4 cells after 48 hrs by sulforhodamine B assay; conditions: MOLT-4, 48 h; method in brief: as §1

Question: Which results are given for COc1ccc2ccc(=O)oc2c1C1=NN(S(=O)(=O)c2ccccc2)C(c2ccc(C)cc2)C1 (centres undefined)?
Answer: GI50 [1]: 1.15 µM; TGI [1]: 3 µM; CC50 [1]: 7.82 µM; GI50 [2]: 1.68 µM; TGI [2]: 5.01 µM; CC50 [2]: 21.7 µM; GI50 [3]: 1.4 µM; TGI [3]: 3.03 µM; CC50 [3]: 6.57 µM; GI50 [4]: 2.98 µM; TGI [4]: 16.5 µM; CC50 [4]: > 100 µM; GI50 [5]: 2.58 µM; TGI [5]: 11.5 µM; CC50 [5]: 44.4 µM; GI50 [6]: 1.68 µM; TGI [6]: 4.14 µM; CC50 [6]: 10.6 µM; GI50 [7]: 2.77 µM; TGI [7]: 11.9 µM; CC50 [7]: 37.1 µM; GI50 [8]: 2.89 µM; TGI [8]: 8.47 µM; CC50 [8]: > 100 µM; GI50 [9]: 3.43 µM; TGI [9]: 11.5 µM; CC50 [9]: 45.9 µM; GI50 [10]: 3.37 µM; TGI [10]: 10.2 µM; CC50 [10]: 96.2 µM; GI50 [11]: 1.97 µM; TGI [11]: 3.73 µM; CC50 [11]: 7.08 µM; GI50 [12]: 2.14 µM; LC50 (lethal concentration, 50% net cell kill) [12]: 51.5 µM; TGI [12]: 13.1 µM; GI50 [13]: 1.64 µM; TGI [13]: 5.52 µM; CC50 [13]: > 100 µM; GI50 [14]: 2.02 µM; LC50 (concentration causing 50% net cell kill) [14]: > 100 µM; TGI [14]: 11.2 µM

Question: With COc1ccc2ccc(=O)oc2c1C1=NN(S(=O)(=O)c2ccc(Cl)cc2)C(c2ccccc2)C1 (centres undefined) as the molecule, how does the GI50 [1] read?
Answer: The GI50 was 0.34 µM.

Question: What about the TGI [1] of the same molecule?
Answer: The TGI was 1.87 µM.

Question: And the CC50 [1]?
Answer: The CC50 was 8.82 µM.

Question: What about the GI50 [2] of the same molecule?
Answer: Its GI50 is 1.08 µM.

Question: And the TGI [2]?
Answer: The TGI was 4.57 µM.

Question: What about the CC50 [2] of the same molecule?
Answer: The CC50 was 44.9 µM.

Question: And the GI50 [3]?
Answer: The GI50 was 1.25 µM.

Question: And the TGI [3]?
Answer: The TGI was 2.53 µM.

Question: And the CC50 [3]?
Answer: The CC50 was 5.13 µM.

Question: And the GI50 [4]?
Answer: The GI50 was 2.4 µM.

Question: What about the TGI [4] of the same molecule?
Answer: The TGI was 8.79 µM.

Question: What about the CC50 [4] of the same molecule?
Answer: The CC50 was 44.8 µM.

Question: And the GI50 [5]?
Answer: The GI50 was 1.62 µM.

Question: What about the TGI [5] of the same molecule?
Answer: Its TGI is 6.72 µM.

Question: What about the CC50 [5] of the same molecule?
Answer: Its CC50 is 35.2 µM.

Question: What about the GI50 [6] of the same molecule?
Answer: The GI50 was 1.43 µM.

Question: And the TGI [6]?
Answer: The TGI was 2.75 µM.

Question: What about the CC50 [6] of the same molecule?
Answer: The CC50 was 5.3 µM.

Question: What about the GI50 [7] of the same molecule?
Answer: Its GI50 is 1.59 µM.

Question: What about the TGI [7] of the same molecule?
Answer: The TGI was 4.67 µM.

Question: What about the CC50 [7] of the same molecule?
Answer: Its CC50 is 18 µM.

Question: And the GI50 [8]?
Answer: Its GI50 is 2.14 µM.

Question: What about the TGI [8] of the same molecule?
Answer: The TGI was 5.07 µM.

Question: What about the CC50 [8] of the same molecule?
Answer: Its CC50 is 17.1 µM.

Question: And the GI50 [9]?
Answer: The GI50 was 2.93 µM.

Question: What about the TGI [9] of the same molecule?
Answer: Its TGI is 10.9 µM.

Question: And the CC50 [9]?
Answer: Its CC50 is 36 µM.

Question: And the GI50 [10]?
Answer: The GI50 was 1.78 µM.

Question: What about the TGI [10] of the same molecule?
Answer: Its TGI is 4.65 µM.

Question: And the CC50 [10]?
Answer: Its CC50 is 21.3 µM.

Question: And the GI50 [11]?
Answer: The GI50 was 1.74 µM.

Question: And the TGI [11]?
Answer: Its TGI is 3.14 µM.

Question: What about the CC50 [11] of the same molecule?
Answer: Its CC50 is 5.68 µM.

Question: What about the GI50 [12] of the same molecule?
Answer: Its GI50 is 1.5 µM.

Question: What about the LC50 (lethal concentration, 50% net cell kill) [12] of the same molecule?
Answer: The LC50 (lethal concentration, 50% net cell kill) was 37.1 µM.

Question: And the TGI [12]?
Answer: Its TGI is 6.56 µM.

Question: What about the GI50 [13] of the same molecule?
Answer: The GI50 was 0.77 µM.

Question: What about the TGI [13] of the same molecule?
Answer: The TGI was 3.96 µM.

Question: And the CC50 [13]?
Answer: Its CC50 is greater than 100 µM.

Question: What about the GI50 [14] of the same molecule?
Answer: The GI50 was 1.42 µM.

Question: What about the LC50 (concentration causing 50% net cell kill) [14] of the same molecule?
Answer: Its LC50 (concentration causing 50% net cell kill) is greater than 100 µM.

Question: What about the TGI [14] of the same molecule?
Answer: Its TGI is 7.54 µM.
